Calls of active or inactive are those of the source. The calls are words filed in the database; no cut-off is given here.
Experiments:
[1] = molecular target: T1, Bcl-2-related protein A1 (Homo sapiens) (UniProt Q16548); assay: Binding affinity to recombinant human C-terminal His6-tagged Bcl2A1 (1 to 152 residues) expressed in Escherichia coli assessed as adduct formation at 25 uM measured after 5 hrs by LC-MS analysis
T1 sequence (whole entry): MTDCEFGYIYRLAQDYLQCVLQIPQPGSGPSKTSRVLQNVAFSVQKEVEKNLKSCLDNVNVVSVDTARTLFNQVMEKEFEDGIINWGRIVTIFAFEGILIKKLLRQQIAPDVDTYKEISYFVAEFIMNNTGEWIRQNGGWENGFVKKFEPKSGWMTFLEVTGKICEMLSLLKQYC
Summary of the method: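 Bcl2A1 (5 μM) reacted with electrophilic peptide (25 μM) at pH 7.2 for 5 h. Protein adducts analysed by mass spectrometry.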

[2] = Stability of the compound in DTT buffer at 50 uM and pH 7.2 measured after 1 to 17 hrs by mass spectra analysis; assay type: physicochemical; details: pH 7.2, 50 µM
Summary of the method: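 Peptide held in 1 mM dithiothreitol over several hours to follow its integrity.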

[3] = Metabolic stability in human serum at 25 uM measured up to 6 hrs; assay type: ADME
Bcl-2-related protein A1 = molecular target: T2, Bcl-2-related protein A1 (Homo sapiens, UniProt Q16548); assay: Inhibition of FITC-betaA-DIIRNIARHLAQVGDSMRSI-NH2 binding to recombinant human Bcl2A1 (1 to 152 residues) BH3 binding site expressed in Escherichia coli measured after 2 hrs by fluorescence polarization assay; details: for Ki: read-out: Ki(app)
T2 sequence (Q16548 whole entry): T1 sequence (whole entry)
Summary of the method: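 Competitive fluorescence polarization: Bcl2A1 (15 nM) with FITC-Bid tracer (5 nM), protein/tracer 3:1 to keep fluorescence measurable, exposed to increasing peptide concentrations for 2 h. IC50 read from inhibition curves; apparent Ki derived from it.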

[4] = molecular target: T1, Bcl-2-related protein A1 (Homo sapiens); assay: Binding affinity to Bcl2A1 in human U937 cells assessed as Bcl2A1 modification at 5 to 50 uM measured after overnight incubation by Western blot analysis; assay type: cell-based; details: U-937
Summary of the method: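 Live U937 cells incubated with peptide for 24 h at 37 °C, then lysed. Covalent Bcl2A1 modification detected by Western blot.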

[5] = molecular target: T1, Bcl-2-related protein A1 (Homo sapiens); details: 500 nM
[6] = molecular target: T1, Bcl-2-related protein A1 (Homo sapiens); details: 500 nM; remark: listed apart in the source
[7] = molecular target: T1, Bcl-2-related protein A1 (Homo sapiens); assay: Reversible inhibition of FITC-betaA-DIIRNIARHLAQVGDSMRSI-NH2 binding to recombinant human Bcl2A1 (1 to 152 residues) BH3 binding site expressed in Escherichia coli preincubated for 1 hr with 2 fold diluted Bcl2A1 prior to FITC-betaA-DIIRNIARHLAQVGDSMRSI-NH2 addition measured every minute over 3.5 hrs by fluorescence polarization assay
Summary of the method: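 Bcl2A1 2-fold serially diluted (250 to 0.25 nM), preincubated 1 h with peptide at several protein/peptide ratios. FITC-Bid (5 nM) then added and fluorescence polarization recorded as titration binding curves. Buffer in place of peptide as control.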

[8] = molecular target: T1, Bcl-2-related protein A1 (Homo sapiens); assay: Binding affinity to Bcl2A1 (unknown origin) overexpressed in human HeLa cells at 50 uM measured after 24 hrs by Western blot analysis; assay type: cell-based
[9] = Drug uptake in mitochondria of human U937 cells at 1 uM measured after 4 hrs using FITC-labeled compound by Hoechst and MitoTracker Deep Red dye-based confocal live cell microscopy; assay type: ADME; details: u-937, 4 h
Summary of the method: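 Live U937 lymphoma cells given FITC-labelled peptide (1 μM) for 4 h. Nuclei stained with Hoechst and mitochondria with MitoTracker; colocalization imaged by confocal microscopy.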

[10] = Cellular uptake in human U937 cells at 10 uM measured after 4 hrs by flow cytometry; assay type: ADME, cell-based; details: u-937, 4 h

Question: With `C#CC(=O)NC[C@H](NC(=O)[C@@H](NC(C)=O)[C@@H](C)CC)C(=O)N[C@H](C(=O)N[C@@H](C)C(=O)N[C@@H](CCC(N)=O)C(=O)N[C@@H](CCC(=O)O)C(=O)N[C@@H](CC(C)C)C(=O)N[C@@H](CCCNC(=N)N)C(=O)N[C@@]1(C)CCCC=CCCC[C@@](C)(C(=O)N[C@@H](Cc2ccccc2)C(=O)N[C@@H](CC(N)=O)C(=O)N[C@@H](C)C(=O)N[C@@H](Cc2ccc(O)cc2)C(=O)N[C@@H](Cc2ccc(O)cc2)C(=O)N[C@@H](C)C(=O)N[C@@H](CCCNC(=N)N)C(=O)N[C@@H](CCCNC(=N)N)C(N)=O)NC(=O)[C@H](CC(=O)O)NC(=O)CNC(=O)[C@H]([C@@H](C)CC)NC1=O)[C@@H](C)CC` as the compound, how does the Activity [1] read?
Answer: Active

Question: What does the source list for `C=CC(=O)NC[C@H](NC(=O)[C@@H](NC(C)=O)[C@@H](C)CC)C(=O)N[C@H](C(=O)N[C@@H](C)C(=O)N[C@@H](CCC(N)=O)C(=O)N[C@@H](CCC(=O)O)C(=O)N[C@@H](CC(C)C)C(=O)N[C@@H](CCCNC(=N)N)C(=O)N[C@@]1(C)CCCC=CCCC[C@@](C)(C(=O)N[C@@H](Cc2ccccc2)C(=O)N[C@@H](CC(N)=O)C(=O)N[C@@H](C)C(=O)N[C@@H](Cc2ccc(O)cc2)C(=O)N[C@@H](Cc2ccc(O)cc2)C(=O)N[C@@H](C)C(=O)N[C@@H](CCCNC(=N)N)C(=O)N[C@@H](CCCNC(=N)N)C(N)=O)NC(=O)[C@H](CC(=O)O)NC(=O)CNC(=O)[C@H]([C@@H](C)CC)NC1=O)[C@@H](C)CC`?
Answer: Stability [2]: Stable; Stability [3]: Stable; IC50 (Bcl-2-related protein A1): 8.5 nM; Ki (Bcl-2-related protein A1): < 0.1 nM; Activity [4]: Active; T1/2 [5]: 28 min; inhibition [6]: Active

Question: For `CC[C@H](C)[C@H](NC(C)=O)C(=O)N[C@@H](CNC(=O)CCl)C(=O)N[C@H](C(=O)N[C@@H](C)C(=O)N[C@@H](CCC(N)=O)C(=O)N[C@@H](CCC(=O)O)C(=O)N[C@@H](CC(C)C)C(=O)N[C@@H](CCCNC(=N)N)C(=O)N[C@@]1(C)CCCC=CCCC[C@@](C)(C(=O)N[C@@H](Cc2ccccc2)C(=O)N[C@@H](CC(N)=O)C(=O)N[C@@H](C)C(=O)N[C@@H](Cc2ccc(O)cc2)C(=O)N[C@@H](Cc2ccc(O)cc2)C(=O)N[C@@H](C)C(=O)N[C@@H](CCCNC(=N)N)C(=O)N[C@@H](CCCNC(=N)N)C(N)=O)NC(=O)[C@H](CC(=O)O)NC(=O)CNC(=O)[C@H]([C@@H](C)CC)NC1=O)[C@@H](C)CC`, which Activity [1] is on record?
Answer: Active

Question: For `CC[C@H](C)[C@H](NC(C)=O)C(=O)N[C@@H](Cc1c[nH]c2ccccc12)C(=O)N[C@H](C(=O)N[C@@H](C)C(=O)N[C@@H](CCC(N)=O)C(=O)N[C@@H](CCC(=O)O)C(=O)N[C@@H](CC(C)C)C(=O)N[C@@H](CCCNC(=N)N)C(=O)N[C@@]1(C)CCCC=CCCC[C@@](C)(C(=O)N[C@@H](Cc2ccccc2)C(=O)N[C@@H](CC(N)=O)C(=O)N[C@@H](C)C(=O)N[C@@H](Cc2ccc(O)cc2)C(=O)N[C@@H](Cc2ccc(O)cc2)C(=O)N[C@@H](C)C(=O)N[C@@H](CCCNC(=N)N)C(=O)N[C@@H](CCCNC(=N)N)C(N)=O)NC(=O)[C@H](CC(=O)O)NC(=O)CNC(=O)[C@H]([C@@H](C)CC)NC1=O)[C@@H](C)CC`, which Stability [3] is on record?
Answer: Stable

Question: And the IC50 (Bcl-2-related protein A1)?
Answer: 110 nM

Question: What about the Ki (Bcl-2-related protein A1) of the same compound?
Answer: 32 nM

Question: What about the inhibition [7] of the same compound?
Answer: Active

Question: What about the Activity [4] of the same compound?
Answer: Active

Question: What about the Activity [8] of the same compound?
Answer: Active

Question: What does the source list for `C=CC(=O)NC[C@H](NC(=O)[C@@H](NC(=O)CCCCCNC(=O)c1cc(N=C=S)ccc1-c1c2ccc(=O)cc-2oc2cc(O)ccc12)[C@@H](C)CC)C(=O)N[C@H](C(=O)N[C@@H](C)C(=O)N[C@@H](CCC(N)=O)C(=O)N[C@@H](CCC(=O)O)C(=O)N[C@@H](CC(C)C)C(=O)N[C@@H](CCCNC(=N)N)C(=O)N[C@@]1(C)CCCC=CCCC[C@@](C)(C(=O)N[C@@H](Cc2ccccc2)C(=O)N[C@@H](CC(N)=O)C(=O)N[C@@H](C)C(=O)N[C@@H](Cc2ccc(O)cc2)C(=O)N[C@@H](Cc2ccc(O)cc2)C(=O)N[C@@H](C)C(=O)N[C@@H](CCCNC(=N)N)C(=O)N[C@@H](CCCNC(=N)N)C(N)=O)NC(=O)[C@H](CC(=O)O)NC(=O)CNC(=O)[C@H]([C@@H](C)CC)NC1=O)[C@@H](C)CC`?
Answer: Drug uptake [9]: Active; Drug uptake [10]: Active

— ChEMBL document CHEMBL3875227, “Electrophilic Helical Peptides That Bond Covalently, Irreversibly, and Selectively in a Protein-Protein Interaction Site” (ACS Med Chem Lett, 2017)
